# hERG protect = hERG rescue from dofetilide block, primary screen, cell-based, CHO-hERG, FluxOR thallium flux, dofetilide IC70. Voltage-gated inwardly rectifying potassium channel KCNH2 (Homo sapiens), Q12809. dofetilide IC70 present. activation (rescue from dofetilide block), less the hit threshold, % at 10 µM. 0.51% of 310,000 active. AID 1511, 2009;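 active = activation above the mean of controls blocked by dofetilide plus 5 SD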;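 note: thallium influx through hERG after potassium depolarization seen as dye fluorescence rise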
# KCNK9 inh = KCNK9 potassium channel inhibitors, primary screen, HEK293 cells, thallium flux; Potassium channel subfamily K member 9 (Homo sapiens), Q9NPC2; FluxOR thallium flux fluorescence; stronger effect = lower value; B-score at 10 µM; 1.2% of 310,000 active; AID 488922, 2010;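 active = ratio B-score over 3 SD below the library mean, with starting fluorescence within 5 SD of its mean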;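 note: negative B-score means less thallium flux so channel inhibition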
# KCNQ1 act = potentiators or activators of KCNQ1 channel, primary screen, cell-based, thallium flux, high-throughput. Potassium voltage-gated channel subfamily KQT member 1 (Homo sapiens), P51787. CHO-K1 KCNQ1, thallium flux FluxOR fluorescence; stronger effect = higher value. B-score at 10 µM. 0.35% of 310,000 active;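 active = fluorescence ratio B-score, a plate-corrected score, at least three library SD, with initial intensity B-score within 5 SD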
# Target sequence (P51787 whole entry, looked up): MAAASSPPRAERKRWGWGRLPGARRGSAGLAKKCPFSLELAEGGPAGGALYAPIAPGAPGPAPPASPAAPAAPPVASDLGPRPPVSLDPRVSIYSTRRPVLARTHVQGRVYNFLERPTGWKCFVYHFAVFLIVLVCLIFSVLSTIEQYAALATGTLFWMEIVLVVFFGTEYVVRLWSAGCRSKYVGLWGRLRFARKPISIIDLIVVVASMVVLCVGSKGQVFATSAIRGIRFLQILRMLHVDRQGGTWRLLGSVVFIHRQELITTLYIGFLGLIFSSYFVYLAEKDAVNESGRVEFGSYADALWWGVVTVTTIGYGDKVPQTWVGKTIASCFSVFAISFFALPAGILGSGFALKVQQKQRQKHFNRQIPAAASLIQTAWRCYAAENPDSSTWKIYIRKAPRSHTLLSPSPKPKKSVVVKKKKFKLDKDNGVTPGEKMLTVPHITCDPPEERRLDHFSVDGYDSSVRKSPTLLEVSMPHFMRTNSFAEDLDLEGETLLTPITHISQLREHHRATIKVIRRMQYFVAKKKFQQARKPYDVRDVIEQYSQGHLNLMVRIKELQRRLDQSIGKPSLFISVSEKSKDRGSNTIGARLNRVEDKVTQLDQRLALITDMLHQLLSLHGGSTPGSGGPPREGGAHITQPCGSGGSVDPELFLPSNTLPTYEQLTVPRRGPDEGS
#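 Assay system: CHO-K1 cells stably expressing KCNQ1; Medium: assay buffer with matched DMSO; Also added: K+/Tl+ depolarizing stimulus; Dosing: single dose; Timing: dye 90 min, compound 20 min, room temperature; Measured by: kinetic FluxOR thallium fluorescence, 10-s 1-Hz baseline, 110-s post-stimulus read; Read-out: peak-minus-minimum fluorescence over initial fluorescence, negative-control normalized, B-scored.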
# Kir21 inh = inhibitors of mouse Kir2.1 inward-rectifier potassium channel. HEK293-Kir2.1, FluxOR thallium flux fluorescence; stronger effect = lower value. B-score at 10 µM. 0.85% of 310,000 active. AID 1672, 2009;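 active = fluorescence ratio B-score at or below minus 3 SD of library scores, with starting-brightness B-score within 2 SD, cut at about -4.2 in these data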;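 note: channel flux triggered by added potassium and thallium sulfate stimulus; B-score of peak minus minimum fluorescence over baseline after thallium stimulus; more negative B-score means stronger Kir2.1 block with less thallium influx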
# KCNK3 block = human KCNK3 channel inhibitors, primary screen, CHO cells, FluxOR thallium flux, B-score; 0.84% of 340,000 active; B-score at 10 µM; FluxOR fluorescence; stronger effect = lower value;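 active = B-score under library mean minus 4 SD, starting fluorescence ratio at most library mean plus 5 SD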;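 note: more negative B-score means stronger inhibition of thallium flux through KCNK3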
# KCNQ1 inh = inhibitors of human KCNQ1 channel, primary screen, cell-based, thallium flux, high-throughput; 1.3% of 310,000 active; B-score at 10 µM; CHO-K1 KCNQ1, FluxOR thallium flux fluorescence; stronger effect = higher value; Potassium voltage-gated channel subfamily KQT member 1 (Homo sapiens), P51787; AID 2642, 2010;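 active = compounds whose thallium flux B-score, printed positive for inhibition, exceeds three library SD while starting fluorescence stays within three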;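 note: channel opened by potassium depolarization with thallium stimulus after 20 min compound exposure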
# Hits are given with their value; – = inactive; · = not tested or not shown. In the library only some 3.7% were active in any assay of this set; here they are far more common.
SMILES,hERG protect,KCNK9 inh,KCNQ1 act,Kir21 inh,KCNK3 block,KCNQ1 inh
CCOc1ccc(C(=O)NCC(c2ccco2)N2CCOCC2)cc1 (stereo not drawn),–,–,–,–,–,–
Cc1ccc(S(=O)(=O)N(CCC(=O)N2CCOCC2)c2ccccc2)cc1,·,·,·,·,–,·
O=C(/C=C/c1ccccc1)CC(O)(c1ccccc1)C(F)(F)F (stereo not drawn),–,–,–,-6.29,–,–
Cc1ccc(-c2noc(N=O)c2NO)cc1,–,-7.05,–,–,–,–
Cc1cnc(=O)[nH]c1SCc1ccc(C(F)(F)F)cc1,–,–,–,–,–,–
CSC1=NSC2=NC(=O)/C(=C/c3coc4ccc(O)cc4c3=O)C(=N)N12,–,–,–,–,–,9
CCCCNc1c(-c2ccc(SC(C)CC)c(OC)c2)nc2ccc(C)cn12 (stereo not drawn),–,–,–,–,–,8
Cc1cccc(CN2CCc3c([nH]c4ccccc34)C2)c1,–,–,–,-5.9,–,–
CCN(Cc1ccccc1)C(=S)NC(=O)c1ccccc1Br,22,–,43,–,–,–
C=CCn1c(=NC(=O)C2COc3ccccc3O2)sc2cccc(OC)c21 (stereo not drawn),–,-7.4,–,–,–,–
CC1=CC2=NC(=O)/C(=C\c3cccn3CCOc3cc(C)cc(C)c3)C(=N)N2O1,–,-7.85,–,–,–,–
COc1ccc(N2CCOCC2)c(NC(=O)c2cccs2)c1,–,–,–,–,–,–
Cc1ccc2nc3c(c(Nc4ccc(O)cc4)c2c1)CCC3,–,–,–,–,–,–
COc1ccccc1CNCc1cc(OC)c(OC)cc1OC,–,–,–,–,–,–
CCC(Sc1nnc(C)c(=O)[nH]1)C(=O)Nc1cccc2ccccc12 (stereo not drawn),–,–,–,–,–,–
Cc1cnc(C(=O)N2CCc3c([nH]c4ccccc34)C2c2ccc(F)cc2)cn1 (stereo not drawn),–,–,–,–,–,–
COc1ccc(-n2cccc2C=O)cc1,–,–,–,–,–,–
CCOC(=O)c1c(C)[nH]c(C)c1C(=O)CSc1nc2ccccc2n1CC,–,–,–,-5.3,–,–
CCCCNC(=O)CNC(=S)N(Cc1ccccc1)Cc1cccs1,–,–,–,–,–,–
COc1ccc(/C(O)=C/c2nc3ccc(C(=O)NCCc4cccc(C)c4)cc3[nH]c2=O)cc1OC,–,-8,–,–,–,–
CCOC(=O)C1CCN(C(=O)c2cccnc2)CC1,–,–,–,–,–,–
CC1CN(C(=O)c2cc3c(=O)n4ccccc4nc3n2C)CC(C)O1 (stereo not drawn),–,–,–,–,–,–
COc1ccccc1NC(=O)COC(=O)c1ccccc1C(=O)N1CCN(c2ccccc2)CC1,–,–,–,–,–,–
COc1cc(C(=O)NCc2nnc(SCC(=O)N3CCCc4ccccc43)o2)cc(OC)c1OC,–,–,–,–,–,–
COc1ccc(NS(=O)(=O)c2cc(NC(=O)c3ccc(=O)[nH]n3)ccc2N2CCOCC2)cc1,·,·,·,·,–,·
SMILES,hERG protect,KCNK9 inh,KCNQ1 act,Kir21 inh,KCNK3 block,KCNQ1 inh
Cc1ccccc1-c1nc(CN2CCC(C(=O)N3CCN(c4ccccn4)CC3)CC2)c(C)o1,–,–,–,–,–,–
Cc1ccccc1CN(C)CC(=O)Nc1ccccc1Oc1ccccc1,–,-7.5,–,–,–,–
N#Cc1ccc(CSc2ccc(S(=O)(=O)N3CCCC3)cn2)cc1,·,·,·,·,–,·
Cc1cccc(S(=O)(=O)N2CCCc3ccccc32)c1,–,–,–,-6.4,–,–
Cc1ccc(S(=O)(=O)NNC(=O)c2ccoc2C)cc1,–,–,–,–,–,–
Clc1ccc(C(c2ccccc2Cl)C(Cl)Cl)cc1 (stereo not drawn),·,·,·,·,-8.9,·
Cc1ccc(S(=O)(=O)c2c(N)n(Cc3ccco3)c3nc4ccccc4nc23)cc1C,–,–,–,–,–,14
Fc1ccccc1-c1nc(NC2CCCC2)c2ccccc2n1,–,–,–,–,–,6
COc1ccc(Cn2c(=S)[nH]c3ccccc32)cc1,7.2,–,–,–,–,–
CS(=O)(=O)N1N=C(c2ccco2)CC1c1ccccc1 (stereo not drawn),–,–,–,–,–,–
Cc1cccc(NS(=O)(=O)c2ccc3c(c2)NC(=O)CO3)c1C,–,–,–,–,–,–
CC(C)c1ccc(OCC(=O)NCCO)cc1,–,–,–,–,–,–
CCOC(=O)C1=C(C)N(c2ccccc2)C(=O)/C1=C\c1ccc(O)c(OC)c1,–,-6.8,–,–,–,–
Cc1ccc(C)c(S(=O)(=O)NCC(=O)OCC(=O)Nc2sccc2C(N)=O)c1,·,·,·,·,–,·
COc1cc2ccccc2cc1C(=O)N(CCN(C)C)c1nc2c(C)cccc2s1,–,–,–,–,–,–
Cn1ncc(Br)c1C(=O)NC1CCCCCC1,–,–,–,–,–,–
C#CCOCCOCCOCCNc1nc(N2CCN(C(=O)C([C@@H](C)CC)n3cc(C(N)COC(=O)C(F)(F)F)nn3)CC2)nc(N2CCN(C(=O)[C@H](CCC(=O)O)n3cc(C(N)CC(C)C)nn3)CC2)n1 (stereo partly drawn),–,–,–,–,·,–
COC(=O)c1sccc1NC(=O)c1c(Cl)cccc1Cl,4.7,–,–,–,–,–
O=c1cc(-c2ccccc2)cc(-c2ccccc2)n1O,18.1,–,23,–,–,–
C=CCC1(CC=C)CCCN1C(=O)c1cc(COc2ccc(C)nc2)on1,–,–,–,–,–,8
N=c1ccn2c(n1)O[C@H]1[C@@H](CO)[C@H](O)O[C@H]12,·,·,·,·,–,·
O=C(COC(=O)CN1CCSC1=O)Nc1ccc(F)cc1Cl,·,·,·,·,–,·
O=C(c1cnn(C(=O)c2ccc(O)cc2)c1)c1ccccc1O,–,–,–,–,·,6
CCC(Oc1ccccc1)C(=O)Nc1ccc(S(=O)(=O)N2CCOCC2)cc1 (stereo not drawn),5.0,–,–,–,–,–
Cc1c(C(=O)N(C)CCOc2ccccc2)oc2c(Cl)cccc12,·,·,·,·,-9.3,·
O=C(Nc1cccc(S(=O)(=O)N2CCCCC2)c1)C1=NN(c2ccccc2)C(=O)CC1,·,·,·,·,–,·
CC(C)(C)c1ccc(C(=O)CC(=O)c2cc(Cl)ccc2O)cc1,7.7,–,–,–,–,–
Cc1ccc(CCN2CC(C(=O)NC3CCCCC3)CC2=O)cc1 (stereo not drawn),–,–,–,–,–,–

# High-throughput results (PubChem)
